# Measured values reported in ChEMBL document CHEMBL1125795, “Substrate analogue renin inhibitors containing replacements of histidine in P2 or isosteres of the amide bond between P3 and P2 sites” (J Med Chem, 1991).
# Starred links: 1 amine or outer side, 2 acyl side, 3 side chain; linkers in the order of their positions; H or OH if unused. Non-standard residues stand in square brackets, D forms with d. Residues, ends and D or L forms follow the SMILES beside them. *: point of attachment. X1 = CC(C)C[C@H](N[*:1])[C@@H](O)C[C@H](C(=O)[*:2])C(C)C; Boc = CC(C)(C)OC(=O)*
# What was measured:
# [1] = target: Pepsin A (Sus scrofa, UniProt P00791); test: In vitro inhibitory activity against porcine Pepsin.
# Method in brief: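 Porcine pepsin (20 units) digesting hemoglobin at pH 1.8, 10 min, 35.5 °C. Released TCA-soluble peptides measured at 280 nm; IC50 is the concentration halving peptide liberation.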
# [2] = target: T1, Cathepsin D (Bos taurus, UniProt P80209); test: In vitro inhibitory activity against bovine Cathepsin D
# T1 sequence (P80209 whole entry): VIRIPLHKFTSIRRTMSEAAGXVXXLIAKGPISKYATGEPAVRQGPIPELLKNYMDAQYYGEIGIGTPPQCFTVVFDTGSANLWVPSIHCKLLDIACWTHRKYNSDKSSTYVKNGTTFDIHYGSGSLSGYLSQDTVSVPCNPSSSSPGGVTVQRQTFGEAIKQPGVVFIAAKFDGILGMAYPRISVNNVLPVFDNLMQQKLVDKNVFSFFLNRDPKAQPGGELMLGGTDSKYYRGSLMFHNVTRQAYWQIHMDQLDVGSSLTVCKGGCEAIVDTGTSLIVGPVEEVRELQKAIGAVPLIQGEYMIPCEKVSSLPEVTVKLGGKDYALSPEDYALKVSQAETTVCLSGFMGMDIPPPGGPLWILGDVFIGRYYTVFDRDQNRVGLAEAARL
# Method in brief: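 Bovine cathepsin D (100 munits) acting on hemoglobin at pH 3.2, 20 min, 37 °C. TCA-soluble peptides released were read by absorbance at 280 nm; IC50 taken as the concentration giving 50% inhibition of peptide liberation.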
# [3] = target: T2, Renin (Homo sapiens, UniProt P00797); test: In vitro for inhibitory activity against human renin
# T2 sequence (P00797 whole entry): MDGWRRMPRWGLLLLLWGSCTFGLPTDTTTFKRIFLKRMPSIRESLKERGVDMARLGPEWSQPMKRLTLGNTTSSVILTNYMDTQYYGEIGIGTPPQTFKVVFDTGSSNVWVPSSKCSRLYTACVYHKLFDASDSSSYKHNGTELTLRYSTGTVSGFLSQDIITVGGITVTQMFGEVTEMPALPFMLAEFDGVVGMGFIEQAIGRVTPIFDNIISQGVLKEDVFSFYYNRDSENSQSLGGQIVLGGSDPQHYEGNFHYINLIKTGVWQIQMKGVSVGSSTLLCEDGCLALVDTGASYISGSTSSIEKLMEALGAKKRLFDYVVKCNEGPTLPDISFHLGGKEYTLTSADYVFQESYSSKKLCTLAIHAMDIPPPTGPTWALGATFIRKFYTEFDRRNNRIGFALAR
# Method in brief: (§1)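 Endogenous renin and angiotensinogen in human EDTA plasma; incubation mixture of 76 mM maleate pH 5.5, 7.2 mM EDTA, 1% DMSO, 8.3 mM 8-hydroxyquinoline; 2 h at 37 °C, then on ice; angiotensin I measured by radioimmunoassay. At least three inhibitor concentrations bracketing the IC50; IC50 calculated from percent inhibition.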
# [4] = target: T2, Renin; test: Compound was tested in vitro for inhibitory activity against human renin; method in brief: as §1
# [5] = Partition coefficient (logP); format: physicochemical; settings: octanol/water
# Method in brief: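 Octanol/water partition coefficient measured at pH 7.4.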
# [6] = Plasma renin activity change in salt depleted cynomolgus monkeys after 180 minutes, administration of the compound.; format: functional, Cercopithecidae
# Method in brief: (§2)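 Cynomolgus monkeys salt-depleted with furosemide 2 mg/kg im daily from 4 days before the experiment; haloperidol 0.3 mg/kg im for sedation on the test day. Conscious chair-restrained animals; systolic pressure by tail-cuff every 5 min, stabilized before dosing. Single oral 30 mg/kg dose, n = 4; PRA from blood samples. Change from T = 0 baseline, mean ± SE.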
# [7] = Plasma renin activity change in salt depleted cynomolgus monkeys.; format: functional, Cercopithecidae; method in brief: as §2
# [8] = Systolic blood pressure change in salt depleted cynomolgus monkeys.; format: functional, Cercopithecidae; method in brief: as §2
# [9] = Duration of Systolic blood pressure decrease in salt depleted cynomolgus monkeys.; format: functional, Cercopithecidae; method in brief: as §2
# [10] = target: T2, Renin; test: The compound was tested in vitro for inhibitory activity against human renin; method in brief: as §1
# Chain of Pepsin A (P00791 whole entry): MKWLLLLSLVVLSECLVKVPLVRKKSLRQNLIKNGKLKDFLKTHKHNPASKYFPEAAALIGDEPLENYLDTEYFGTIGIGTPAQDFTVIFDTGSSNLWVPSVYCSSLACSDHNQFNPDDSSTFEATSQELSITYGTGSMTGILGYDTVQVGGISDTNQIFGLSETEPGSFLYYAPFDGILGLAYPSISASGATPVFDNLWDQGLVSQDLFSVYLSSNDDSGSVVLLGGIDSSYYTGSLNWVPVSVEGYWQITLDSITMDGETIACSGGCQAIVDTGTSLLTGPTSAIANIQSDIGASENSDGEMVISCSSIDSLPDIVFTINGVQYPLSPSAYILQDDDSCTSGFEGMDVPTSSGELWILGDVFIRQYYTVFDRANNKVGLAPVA
SMILES,IC50 [1],IC50 [2],IC50 [3],further results
CC[C@H](C)[C@H](NC(=O)C[C@H](O)[C@H](CC1CCCCC1)NC(=O)CCNC(=O)[C@@H](N)Cc1ccccc1)C(=O)NCc1cnc(C)nc1N,> 10 µM,> 10 µM,0.0195 µM,–
CC[C@H](C)[C@H](NC(=O)C[C@H](O)[C@H](CC1CCCCC1)NC(=O)CCNC(=O)[C@H](Cc1ccccc1)NC(=O)N1CCOCC1)C(=O)NCc1cnc(C)nc1N,> 10 µM,> 10 µM,0.00028 µM,–
CC[C@H](C)[C@H](NC(=O)C[C@H](O)[C@H](CC1CCCCC1)NC(=O)CCNC(=O)[C@H](Cc1ccccc1)NC(=O)N1CCC(N(C)C)CC1)C(=O)NCc1cnc(C)nc1N,> 10 µM,10 µM,0.00058 µM,–
CC[C@H](C)[C@H](NC(=O)[C@@H](C[C@H](O)[C@H](CC(C)C)NC(=O)CCC(=O)[C@H](Cc1ccccc1)NC(=O)OC(C)(C)C)C(C)C)C(=O)NCc1cnc(C)nc1N,12 µM,8 µM,–,IC50 [4]: 0.0051 µM
CC[C@H](C)[C@H](NC(=O)C[C@H](O)[C@H](CC1CCCCC1)NC(=O)CCNC(=O)[C@H](Cc1ccccc1)NC(=O)CCC[N+](C)(C)C)C(=O)NCc1cnc(C)nc1N.[Cl-],> 10 µM,> 10 µM,0.008 µM,logP [5]: 1.53; Change [6]: -78.3%; Change [7]: -83.2%; Change [8]: -10.6%; Duration [9]: > 130 min
CC[C@H](C)[C@H](NC(=O)C[C@H](O)[C@H](CC1CCCCC1)NC(=O)CCNC(=O)[C@H](Cc1ccccc1)NC(=O)N1CCC(N)CC1)C(=O)NCc1cnc(C)nc1N.Cl.Cl,> 10 µM,8.5 µM,0.00076 µM,logP [5]: 1.83; Change [6]: -89.3%; Change [7]: -90.5%; Change [8]: -24.7%; Duration [9]: >180 min
CC[C@H](C)[C@H](NC(=O)C[C@H](O)[C@H](Cc1ccccc1)NC(=O)[C@H](Cc1c[nH]cn1)NC(=O)[C@H](Cc1ccccc1)NC(=O)OC(C)(C)C)C(=O)NCc1cccnc1,> 10 µM,5.8 µM,0.0029 µM,–
CC[C@H](C)[C@H](NC(=O)C[C@H](O)[C@H](CC1CCCCC1)NC(=O)CCNC(=O)[C@H](Cc1ccccc1)NC(=O)CCCCCN)C(=O)NCc1cnc(C)nc1N,> 10 µM,> 10 µM,0.0045 µM,–
CC[C@H](C)[C@H](NC(=O)[C@@H](C[C@H](O)[C@H](CC(C)C)NC(=O)CSCC(=O)[C@H](Cc1ccccc1)NC(=O)OC(C)(C)C)C(C)C)C(=O)NCc1cnc(C)nc1N,6 µM,8.8 µM,0.0054 µM,–
CCOC(=O)C1CCN(C(=O)N[C@@H](Cc2ccccc2)C(=O)NCCC(=O)N[C@@H](CC2CCCCC2)[C@@H](O)CC(=O)N[C@H](C(=O)NCc2cnc(C)nc2N)[C@@H](C)CC)CC1,4.2 µM,3.15 µM,0.00041 µM,–
CC[C@H](C)[C@H](NC(=O)[C@@H](C[C@H](O)[C@H](CC(C)C)NC(=O)[C@H](Cc1c[nH]cn1)NC(=O)[C@H](Cc1ccccc1)NC(=O)OC(C)(C)C)C(C)C)C(=O)N[C@@H](Cc1c[nH]cn1)C(=O)O (Boc-FH[X1]IH-OH),–,–,–,IC50 [10]: 0.0024 µM
CC[C@H](C)[C@H](NC(=O)C[C@H](O)[C@@H](CC1CCCCC1)NC(=O)CNC(=O)[C@@H](Cc1ccccc1)NC(=O)OC(C)(C)C)C(=O)NCc1cccnc1,40 µM,6.5 µM,0.0028 µM,–
CC[C@H](C)[C@H](NC(=O)[C@@H](C[C@H](O)[C@H](CC(C)C)NC(=O)CNC(=O)[C@H](Cc1ccccc1)NC(=O)OC(C)(C)C)C(C)C)C(=O)NCc1cnc(C)nc1N,1.4 µM,3.9 µM,0.0054 µM,–
CC[C@H](C)[C@H](NC(=O)[C@@H](C[C@H](O)[C@H](CC(C)C)NC(=O)CCNC(=O)[C@H](Cc1ccccc1)NC(=O)OC(C)(C)C)C(C)C)C(=O)NCc1cnc(C)nc1N,0.83 µM,4.7 µM,0.0041 µM,–
CC[C@H](C)[C@H](NC(=O)C[C@H](O)[C@H](CC1CCCCC1)NC(=O)CCNC(=O)[C@@H](Cc1ccccc1)NC(=O)N1CCC(C(=O)O)CC1)C(=O)NCc1cnc(C)nc1N,> 10 µM,> 10 µM,0.00115 µM,–

# More lines, main results first:
IC50 [1],IC50 [2],IC50 [3],SMILES,further results
> 10 µM,> 10 µM,0.24 µM,CC[C@H](C)[C@H](NC(=O)C[C@H](O)[C@H](CC1CCCCC1)NC(=O)CS(=O)(=O)CC(=O)[C@H](Cc1ccccc1)NC(=O)OC(C)(C)C)C(=O)NCc1cnc(C)nc1N,–
> 10 µM,5.9 µM,0.00065 µM,CC[C@H](C)[C@H](NC(=O)C[C@H](O)[C@H](CC1CCCCC1)NC(=O)CCNC(=O)[C@H](Cc1ccccc1)NC(=O)N1CCC(NC(=O)OC(C)(C)C)CC1)C(=O)NCc1cnc(C)nc1N,–
10 µM,> 10 µM,0.0012 µM,CC[C@H](C)[C@H](NC(=O)C[C@H](O)[C@H](CC1CCCCC1)NC(=O)CC[C@@H](O)[C@H](Cc1ccccc1)NC(=O)OC(C)(C)C)C(=O)NCc1cnc(C)nc1N,–
> 10 µM,> 10 µM,0.0042 µM,CC[C@H](C)[C@H](NC(=O)C[C@H](O)[C@H](CC1CCCCC1)NC(=O)CC[C@H](O)[C@H](Cc1ccccc1)NC(=O)OC(C)(C)C)C(=O)NCc1cnc(C)nc1N,–
> 10 µM,> 10 µM,0.07 µM,CC[C@H](C)[C@H](NC(=O)C[C@H](O)[C@H](CC1CCCCC1)NC(=O)C[S+]([O-])CC(=O)[C@H](Cc1ccccc1)NC(=O)OC(C)(C)C)C(=O)NCc1cnc(C)nc1N (stereo partly drawn),–
> 100 µM,> 100 µM,0.0063 µM,CC[C@H](C)[C@H](NC(=O)C[C@H](O)[C@H](CC1CCCCC1)NC(=O)CSC[C@H](O)[C@H](Cc1ccccc1)NC(=O)OC(C)(C)C)C(=O)NCc1cnc(C)nc1N,–
> 100 µM,73 µM,0.0055 µM,CC[C@H](C)[C@H](NC(=O)C[C@H](O)[C@H](CC1CCCCC1)NC(=O)CSC[C@@H](O)[C@H](Cc1ccccc1)NC(=O)OC(C)(C)C)C(=O)NCc1cnc(C)nc1N,–
> 10 µM,> 10 µM,0.0018 µM,CC[C@H](C)[C@H](NC(=O)C[C@H](O)[C@H](CC1CCCCC1)NC(=O)CCNC(=O)[C@@H](Cc1ccccc1)NC(=O)CC(C)(C)N)C(=O)NCc1cnc(C)nc1N,–
> 10 µM,3.2 µM,0.0285 µM,CC[C@H](C)[C@H](NC(=O)C[C@H](O)[C@@H](CC1CCCCC1)NC(=O)CCCNC(=O)[C@@H](Cc1ccccc1)NC(=O)OC(C)(C)C)C(=O)NCc1cnc(C)nc1N,–
> 10 µM,> 10 µM,0.0085 µM,CC[C@H](C)[C@H](NC(=O)C[C@H](O)[C@H](CC1CCCCC1)NC(=O)CCC(=O)[C@H](Cc1ccccc1)NC(=O)OC(C)(C)C)C(=O)NCc1cnc(C)nc1N,–
18.5 µM,7.9 µM,0.0015 µM,CC[C@H](C)[C@H](NC(=O)C[C@H](O)[C@@H](CC1CCCCC1)NC(=O)CCNC(=O)[C@@H](Cc1ccccc1)NC(=O)OC(C)(C)C)C(=O)NCc1cnc(C)nc1N,logP [5]: 2.88; Change [6]: -21.6%; Change [7]: -25.1%
38.5 µM,13 µM,0.0025 µM,CC[C@H](C)[C@H](NC(=O)C[C@H](O)[C@@H](CC1CCCCC1)NC(=O)CNC(=O)[C@@H](Cc1ccccc1)NC(=O)OC(C)(C)C)C(=O)NCc1cnc(C)nc1N,–
0.95 µM,0.028 µM,0.00053 µM,CC[C@H](C)[C@H](NC(=O)C[C@H](O)[C@H](CC1CCCCC1)NC(=O)[C@H](C)NC(=O)[C@H](Cc1ccccc1)NC(=O)OC(C)(C)C)C(=O)NCc1cnc(C)nc1N,–
53 µM,28 µM,–,CC[C@H](C)[C@H](NC(=O)C[C@H](O)[C@H](CC1CCCCC1)NC(=O)CSCC(=O)[C@H](Cc1ccccc1)NC(=O)OC(C)(C)C)C(=O)NCc1cnc(C)nc1N,IC50 [4]: 0.0021 µM
